For 18 molecules, Activity and inhibition results are on record in ChEMBL document CHEMBL3351495, “Anti-inflammatory components of Chrysanthemum indicum flowers” (Bioorg Med Chem Lett, 2015).

The structures appear in SMILES notation. Activity calls are given as the source filed them. No cut-off for these calls is given here.

Data set [1] deals with RAW264.7. Nature of the data set: Cytotoxicity against mouse RAW264.7 cells at 50 uM by MTT assay. The data set is classed as cell-based. Particulars: raw264.7, 50 µM.
Data set [2] deals with RAW264.7. Put plainly: Antiinflammatory activity in mouse RAW264.7 cells assessed as inhibition of LPS-stimulated TNFalpha production at 0.4 to 2 uM by ELISA. The data set is classed as functional, cell-based. In outline: (§1)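 RAW 264.7 cells were stimulated with LPS, with or without each compound at 0.4, 2.0 and 10.0 μM, and secreted TNF-α was measured. Concentrations were kept below 50 μM, the level checked by MTT for viability. Values are mean ± SD from at least three independent experiments, each run in triplicate.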
Background: ELISA stands for enzyme-linked immunosorbent assay.

Data set [3] has as its system RAW264.7. Nature of the data set: Antiinflammatory activity in mouse RAW264.7 cells assessed as inhibition of LPS-stimulated nitric oxide production at 0.4 to 10 uM after 24 hrs by Griess assay. The data set is classed as functional, cell-based. In outline: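 NO made by LPS-stimulated RAW 264.7 cells was measured by Griess reaction. Each compound was screened at 0.4, 2.0 and 10.0 μM, all below the 50 μM level checked for viability by MTT. Results are mean ± SD from at least three independent experiments run in triplicate.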

Data set [4] relates to RAW264.7. Nature of the data set: Antiinflammatory activity in mouse RAW264.7 cells assessed as inhibition of LPS-stimulated TNFalpha production at 2 uM by ELISA. The data set is classed as functional. A digest of the protocol: as §1
Data set [5] relates to RAW264.7. Nature of the data set: Antiinflammatory activity in mouse RAW264.7 cells assessed as inhibition of LPS-stimulated TNFalpha production at 10 uM by ELISA. The data set is classed as functional. A digest of the protocol: as §1
Data set [6] concerns RAW264.7. Nature of the data set: Inhibition of iNOS protein expression in LPS-stimulated mouse RAW264.7 cells by Western blot analysis. The data set is classed as functional, cell-based. In outline: (§2)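 RAW 264.7 cells exposed to LPS (1 μg/ml) with or without test agent at 0.4, 2 and 10 μM. Celecoxib (1 μM) served as reference. COX-2 and iNOS protein detected by Western blot, with actin as loading control.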
(In general: A western blot detects proteins with antibodies after separation by electrophoresis.)

Data set [7] deals with RAW264.7. Nature of the data set: Inhibition of COX2 protein expression in LPS-stimulated mouse RAW264.7 cells by Western blot analysis. The data set is classed as functional, cell-based. A digest of the protocol: as §2
The subject of data set [8] is RAW264.7. Nature of the data set: Antiinflammatory activity in mouse RAW264.7 cells assessed as inhibition of LPS-stimulated nitric oxide production at 10 uM after 24 hrs by Griess assay. The data set is classed as functional. Particulars: RAW264.7, 24 h. A digest of the protocol: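 Nitrite in the medium measured by Griess reaction and given as % inhibition of NO production. Celecoxib (1.0 μM) served as reference. Mean SD of at least three independent experiments, each in triplicate.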

For `OC[C@H]1O[C@@H](OCc2ccccc2)[C@H](O)[C@@H](O)[C@@H]1O`, the Activity result in the data set on RAW264.7 [1] is reported as “Non-toxic”. The inhibition entry with RAW264.7 [2] and in the data set with RAW264.7 [3] was “inactive” each time.

For `COc1cc(-c2oc3cc(O)cc(O)c3c(=O)c2O[C@@H]2O[C@H](CO)[C@@H](O)[C@H](O)[C@H]2O)ccc1O`, in the data set on RAW264.7 [1], the Activity result is “Non-toxic”. Besides, the inhibition (in general, the share of the control response that was lost under treatment) in the data set on RAW264.7 [3] was “inactive”.

Regarding `COC(=O)[C@]1(O)C[C@@H](O)[C@@H](OC(=O)/C=C/c2ccc(O)c(O)c2)[C@H](O)C1`, the Activity entry with RAW264.7 [1] is listed as “Non-toxic”. In addition, the inhibition entry in the data set on RAW264.7 [2] and in the data set on RAW264.7 [3] was “inactive” each time.

As for `CC[C@H](C)C(=O)OC[C@@H]1O[C@@]2(C(=O)OC)C[C@@H](O)[C@@H](O)[C@@H]1O2`, the Activity result in the data set on RAW264.7 [1] was “Non-toxic”. The inhibition entry in the data set with RAW264.7 [3] was “inactive”. Further, the inhibition at 2 µM in the data set with RAW264.7 [4] was determined as 14.4%. Besides, the inhibition at 10 µM in the data set on RAW264.7 [5] turned out to be 22%.

Take `CC1=C(C/C=C\CCO[C@@H]2O[C@H](CO)[C@@H](O)[C@H](O)[C@H]2O)C(=O)CC1`: the Activity result in the data set with RAW264.7 [1] was “Non-toxic”. Besides, the inhibition entry with RAW264.7 [3] was “inactive”. Further, the inhibition at 2 µM in the data set with RAW264.7 [4] was found to be 11.8%. Also, in the data set with RAW264.7 [5], the inhibition at 10 µM came out at 23%.

Turning to `COC(=O)[C@]1(O)C[C@@H](OC(=O)/C=C/c2ccc(O)c(O)c2)[C@@H](O)[C@H](OC(=O)/C=C/c2ccc(O)c(O)c2)C1`, the Activity entry in the data set with RAW264.7 [1] was “Non-toxic”. In the data set with RAW264.7 [3], the inhibition result was “inactive”.

As for `COC(=O)[C@]1(O)C[C@@H](O)[C@@H](OC(=O)/C=C/c2ccc(O)c(O)c2)[C@H](OC(=O)/C=C/c2ccc(O)c(O)c2)C1`, in the data set with RAW264.7 [1], the Activity result is reported as “Non-toxic”. The inhibition result in the data set with RAW264.7 [2] and in the data set with RAW264.7 [3] was “inactive” in each case. Further, the inhibition at 10 µM in the data set with RAW264.7 [5] was found to be 13%.

With `OC[C@H]1O[C@@H](OCCc2ccccc2)[C@H](O)[C@@H](O)[C@@H]1O`, the Activity entry with RAW264.7 [1] is “Non-toxic”. Also, the inhibition result in the data set with RAW264.7 [2] and in the data set on RAW264.7 [3] was “inactive” throughout. Moreover, the inhibition at 10 µM in the data set with RAW264.7 [5] was 13%.

Turning to `O=c1cc(-c2ccc(O)cc2)oc2cc(O[C@@H]3O[C@H](CO)[C@@H](O)[C@H](O)[C@H]3O)cc(O)c12` [APIGETRIN], the Activity entry in the data set with RAW264.7 [1] was “Non-toxic”. In addition, in the data set with RAW264.7 [3], the inhibition result is “inactive”.

Turning to `COC(=O)[C@]1(O)C[C@@H](O)[C@@H](O)[C@H](OC(=O)/C=C/c2ccc(O)c(O)c2)C1` [CHLOROGENIC ACID METHYL ESTER], the Activity result in the data set with RAW264.7 [1] is reported as “Non-toxic”. For the same molecule, the inhibition entry in the data set on RAW264.7 [2] and with RAW264.7 [3] was “inactive” in each case.

For `O=C(/C=C/c1ccc(O)c(O)c1)O[C@@H]1C[C@](O)(C(=O)O)C[C@@H](O)[C@H]1O` [CHLOROGENIC ACID], the Activity result with RAW264.7 [1] is on record as “Non-toxic”. Further, in the data set with RAW264.7 [3], the inhibition result was “inactive”. Further, in the data set with RAW264.7 [4], the inhibition at 2 µM amounted to 16.1%. Also, in the data set with RAW264.7 [5], the inhibition at 10 µM was 24.7%.

For the molecule `O=C(/C=C/c1ccc(O)c(O)c1)O[C@@H]1C[C@@](OC(=O)/C=C/c2ccc(O)c(O)c2)(C(=O)O)C[C@@H](O)[C@@H]1O` [CYNARIN], the Activity result with RAW264.7 [1] is on record as “Non-toxic”. In addition, the inhibition result in the data set on RAW264.7 [2] and with RAW264.7 [3] was “inactive” throughout.

Turning to `COc1cc(CCCO)cc(OC)c1O[C@@H]1O[C@H](CO)[C@@H](O)[C@H](O)[C@H]1O` [DIHYDROSYRINGIN], in the data set with RAW264.7 [1], the Activity entry is “Non-toxic”. The inhibition result in the data set with RAW264.7 [2] and with RAW264.7 [3] was “inactive” each time. Also, the inhibition at 10 µM in the data set with RAW264.7 [5] is 13%.

As to `O=c1cc(-c2ccc(O)c(O)c2)oc2cc(O[C@@H]3O[C@H](CO)[C@@H](O)[C@H](O)[C@H]3O)cc(O)c12` [GALUTEOLIN], the Activity entry with RAW264.7 [1] is “Non-toxic”. Further, the inhibition result in the data set with RAW264.7 [2] and in the data set on RAW264.7 [3] was “inactive” throughout. In the data set on RAW264.7 [5], the inhibition at 10 µM was 13%.

On to `O=c1c(O)c(-c2ccc(O)c(O)c2)oc2cc(O)cc(O)c12` [QUERCETIN], for which the Activity result in the data set with RAW264.7 [1] is reported as “Non-toxic”. Also, the inhibition result in the data set on RAW264.7 [2] was “inactive”. Moreover, the inhibition entry with RAW264.7 [6] and in the data set on RAW264.7 [7] was “Dose-dependent effect” in each case. The inhibition at 10 µM came to 46.1% in the data set with RAW264.7 [8] and 13% with RAW264.7 [5].

On to `O=c1c(O)c(-c2ccc(O)c(O)c2)oc2cc(O[C@@H]3O[C@H](CO)[C@@H](O)[C@H](O)[C@H]3O)cc(O)c12` [QUERCIMERITRIN], for which the Activity entry in the data set on RAW264.7 [1] is “Non-toxic”. Moreover, the inhibition result with RAW264.7 [2] was “inactive”. For the same molecule, the inhibition result in the data set with RAW264.7 [6] and in the data set with RAW264.7 [7] was “Dose-dependent effect” in each case. Also, the inhibition at 10 µM in the data set with RAW264.7 [8] worked out at 36.5%; in the data set on RAW264.7 [5], 13%.

Turning to `COc1cc(/C=C/CO)cc(OC)c1O[C@@H]1O[C@H](CO)[C@@H](O)[C@H](O)[C@H]1O` [SYRINGIN], the Activity entry with RAW264.7 [1] is “Non-toxic”. Moreover, the inhibition result in the data set with RAW264.7 [2] and in the data set on RAW264.7 [3] was “inactive” each time. Besides, the inhibition at 10 µM in the data set on RAW264.7 [5] came out at 13%.

Turning to `COc1cc(-c2cc(=O)c3c(O)cc(O)cc3o2)cc(OC)c1O` [TRICIN], the Activity entry with RAW264.7 [1] is recorded as “Non-toxic”. Further, the inhibition entry in the data set with RAW264.7 [3] is “inactive”.
